CSC inhib – cancer stem cell viability inhibitors, primary screen, luminescence; cancer stem cell-like cells viability; inhibition, % at 7.5 µM; actives 1.1% (n = 300,000); in the data active = inhibition above about 75%; inconclusive = no clear call, values can overlap the other calls; tested in HMLE shEcad cells
Mdm2 MdmX PPI – inhibitors of human Mdm2-MdmX association, primary screen, cell-based, luminescence, split luciferase, SaOS-2, uHTS. Protein Mdm4 (Homo sapiens) + E3 ubiquitin-protein ligase Mdm2 (Homo sapiens), …. SaOS-2 split-luciferase Mdm2/MdmX complementation. inhibition, % at 8 µM. actives 3% (n = 330,000). AID 485346, 2010;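 active = inhibition of at least 50% at 8 µM in the primary screen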
Target sequence (O15151 whole entry, looked up): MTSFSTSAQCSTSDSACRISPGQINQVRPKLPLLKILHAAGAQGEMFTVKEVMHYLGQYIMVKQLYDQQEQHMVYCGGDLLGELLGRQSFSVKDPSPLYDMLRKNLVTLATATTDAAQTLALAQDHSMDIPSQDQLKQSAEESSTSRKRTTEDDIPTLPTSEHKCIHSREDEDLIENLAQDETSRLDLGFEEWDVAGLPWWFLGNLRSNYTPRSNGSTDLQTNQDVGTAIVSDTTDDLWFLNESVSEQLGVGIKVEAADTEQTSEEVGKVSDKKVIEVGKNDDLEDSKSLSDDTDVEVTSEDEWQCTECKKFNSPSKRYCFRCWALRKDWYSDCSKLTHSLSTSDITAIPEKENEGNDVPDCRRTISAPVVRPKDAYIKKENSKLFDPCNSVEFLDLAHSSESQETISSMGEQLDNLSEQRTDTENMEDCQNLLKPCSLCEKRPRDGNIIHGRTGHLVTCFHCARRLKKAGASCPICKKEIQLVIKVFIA
Target sequence (Q00987 whole entry, looked up): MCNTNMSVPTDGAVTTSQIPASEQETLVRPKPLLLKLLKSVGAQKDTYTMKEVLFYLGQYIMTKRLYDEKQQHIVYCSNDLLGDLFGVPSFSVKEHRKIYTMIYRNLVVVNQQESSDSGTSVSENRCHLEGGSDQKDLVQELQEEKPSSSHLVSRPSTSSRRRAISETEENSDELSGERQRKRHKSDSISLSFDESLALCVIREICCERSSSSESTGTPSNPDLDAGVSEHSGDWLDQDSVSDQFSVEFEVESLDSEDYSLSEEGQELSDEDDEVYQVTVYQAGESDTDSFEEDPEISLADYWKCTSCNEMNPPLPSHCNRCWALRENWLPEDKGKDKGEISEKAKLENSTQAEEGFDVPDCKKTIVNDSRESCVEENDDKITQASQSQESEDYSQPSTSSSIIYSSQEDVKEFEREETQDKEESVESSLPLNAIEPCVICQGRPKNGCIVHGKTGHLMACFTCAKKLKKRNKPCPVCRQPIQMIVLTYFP
UPR XBP1 act – activators of adaptive XBP1 UPR arm, primary screen, cell-based, CHO-XBP1 luciferase reporter, luminescence, uHTS; activation, % at 20 µM; IRE1-XBP1 UPR activation; percent of tunicamycin response, DMSO as zero; actives 0.33% (n = 330,000);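 active = versus positive control, 20 µM dose yields 30% or more activation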;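 note: 100% = tunicamycin at 10 µg/mL and 0% = DMSO only wells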
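Test system: CHO-XBP1 luciferase reporter cells | Buffer or medium: Serum-containing F12 medium, 10% FBS | Schedule: 6 h compound exposure at 37 °C, 5% CO2 | Detection: Steady-Glo luciferase glow luminescence, 10 min after reagent addition | Read-out basis: Activation, % of tunicamycin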
UPR CHOP act – activators of apoptotic CHOP UPR arm, primary screen, cell-based, CHO-CHOP luciferase reporter, luminescence, uHTS; UPR activation; percent of tunicamycin response over DMSO baseline; actives 0.34% (n = 330,000); activation, % at 10 µM;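 active = at 10 µM dose, activation of 40% or more, normalized to positive control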;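 note: 100% = tunicamycin at 10 µg/mL and 0% = DMSO alone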
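measured by = luciferase luminescence | assay system = CHO-CHOP cells, stable luciferase reporter of PERK-eIF2a-CHOP signalling | amount = 500 reporter cells seeded per well | timing = 6 h compound exposure at 37 °C after overnight seeding | controls = positive tunicamycin 10 µg/mL, negative DMSO alone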
Beta cell apopt – inhibitors of cytokine-induced beta cell apoptosis, primary screen, luminescence | INS-1E cytokine-induced death, ATP luminescence, 48 h; percent of positive-control rescue, neutral wells zero | protection from apoptosis, % (test concentration not listed) | actives 0.8% (n = 300,000) | AID 435005, 2010;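 active = Every replicate reaches about 75%, or at least half do and their mean reaches it too, limit read from the data; inconclusive = At least half of replicates reach the limit but their mean does not; inactive = Under half of replicates reach the limit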;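 note: 0% = cytokine-treated negative control wells and 100% = positive control rescue; higher means more ATP so stronger rescue from cytokine killing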
T cruzi repl – inhibitors of intracellular T. cruzi growth, primary screen, luminescence, NIH3T3 host cells | T. cruzi beta-gal in NIH3T3, 90 h | inhibition, % (test concentration not listed) | actives 1.4% (n = 300,000);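 active = mean inhibition across valid replicates above about 55%, limit read from the data; inconclusive = mean below that limit but half or more replicates reach it; inactive = mean below it, under half of replicates reach it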;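 note: signal also drops with host cell toxicity which is not excluded here; 0% = plate median of DMSO wells and 100% = zero luminescence signal; higher percent means less beta-gal luminescence so fewer parasites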
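System: mouse NIH/3T3 fibroblasts infected with β-gal-expressing T. cruzi Tulahuen C4 / Input: NIH/3T3 cells, 5,000 per well / Buffer or medium: Low-serum DMEM with 2% FBS / Probe or stimulus: 5000 reporter trypomastigotes per well / Schedule: ≥90 h infection period, 3 h prior cell attachment / Measured by: GalScreen luminescence, 60 min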
Starred values were filed as active, the others as inactive; ? = inconclusive; · = no result given. The list is not random: actives were taken first. Their share in the collection is about 5%.

SMILES | CSC inhib | Mdm2 MdmX PPI | UPR XBP1 act | UPR CHOP act | Beta cell apopt | T cruzi repl
Cc1ccc(-c2cn(-c3ccccc3)c3[n+]2CCCS3)cc1 | 20 | 30 | -2 | 1 | 111* | 44
CCCCCCCCOC(=O)c1c(CSC(=N)N)n(C)c2cc(Br)c(OC(C)=O)cc12 | 76* | -5 | -8 | 0 | -1 | 22
CC1CCc2c(sc3nc(C4CC4)nc(N4CCN(C(=O)c5ccco5)CC4)c23)C1 (centres undefined) | 37 | 15 | 7 | 7 | 98* | 34
Cc1cccc(N(C(=O)c2nsc(Cl)c2Cl)C(C(=O)NC2CCCC2)c2ccc(O)cc2)c1 (centres undefined) | 12 | 10 | 1 | 1 | 4 | 36
CCC(C)c1ccccc1NC(=O)COC(=O)c1ccc2[nH]c3c(c2c1)CCCC3 (centres undefined) | 107* | 40 | -2 | 1 | 7 | 0
Cc1ccc(C)c(N2CCN(CC(=O)Nc3ccc([N+](=O)[O-])cc3C(=O)Nc3ccccc3F)CC2)c1 | 21 | 18 | 0 | 0 | 19 | 71*
C#CCOCCOCCOCCNc1nc(N2CCN(C(=O)CCCCCCCCCCNC(=O)Cn3cc(CCCCCN)nn3)CC2)nc(N2CCN(C(=O)CCCCCCCCCCNC(=O)[C@@H]([C@H](C)O)n3cc(C)nn3)CC2)n1 | 10 | 47 | 4 | 2 | -2 | ·
COc1ccc(/C=C/C(=O)NCCCc2ccccc2)cc1 | -10 | -12 | -3 | 0 | -2 | 2
C=C(C)COc1ccc(-c2nc(N)ncc2-c2ccc(Br)cc2)c(O)c1 | 107* | 19 | -2 | 1 | -2 | 20
COc1ccc(-c2cc(C(=O)N(C)Cc3cccc(OC)c3OC)c3ccccc3n2)cc1OC | 7 | 49 | -1 | 2 | 5 | 1
CCCSc1nsc(NC(=O)CCC)n1 | 15 | -119 | 1 | 5 | 4 | 56*
CCN1CCN(c2ccc(S(=O)(=O)N3CCCCC3)cc2NC(=O)Cc2ccccc2F)CC1 | -13 | 20 | 1 | 0 | 3 | 55*
C=CCN(C(=O)CSC1=NC(=O)CN1C(C)=O)c1nc(C)c(-c2ccccc2)s1 | 28 | 1 | 7 | 3 | -15 | 70*
CCn1c(=NC(=O)CCS(=O)(=O)c2ccccc2)sc2cccc(OC)c21 | -6 | 43 | -1 | 9 | 87* | ?
O=S(=O)(/C(=C/c1ccc(C(F)(F)F)cc1)c1nc2ccccc2[nH]1)c1ccccc1 | 101* | · | · | · | 100* | 41
CCO[C@H]1OC(C(=O)N2CCCCCCC2)=C[C@@H](C)[C@@H]1CCCO | -4 | 11 | -2 | 3 | 2 | -12
COc1ccc(Cl)cc1NC(=O)CN(C)Cc1cccs1 | 1 | 7 | -3 | 3 | 1 | 3
COc1ccccc1NC(=O)/C=C1\NC(=O)CS1 | -4 | 9 | 2 | 0 | -3 | 1
CSc1cc(-c2ccncc2)nc(-c2ccc(Cl)cc2)c1 | 25 | 8 | -5 | 2 | 0 | 46
S=C(Nc1ccccc1Cl)N1CCCC(c2ccccc2)=N1 | 84* | -3 | 2 | 2 | -3 | 36
CC(=O)CSc1ccc(-c2nc3ccccc3[nH]2)cn1 | 43 | -93 | -7 | 1 | 79* | 5
Cc1nc2ccccn2c1CN(C)C(=O)C1CCC(=O)N(Cc2cccc(F)c2)C1 (centres undefined) | -4 | 18 | 1 | 0 | -10 | -5
CCOC(=O)C1(C)NC(c2cccs2)C2C(=O)N(c3ccc(OC)cc3)C(=O)C21 (centres undefined) | -7 | 22 | -1 | -1 | -9 | -10
O=S(=O)(c1ccc2ccccc2c1)N1CCC(c2nc(-c3ccncc3)no2)CC1 | 60 | 20 | 1 | 1 | 17 | 71*
Cc1cccc(Oc2nc(-c3ccccn3)nc3ccccc23)c1 | 11 | 35 | 12 | 38 | 81* | -3
Cc1ccc(N2CCN(CC(O)COc3cccc4ccccc34)CC2)cc1 (centres undefined) | 2 | -27 | 1 | -1 | -1 | -10
CCSc1nnc(-c2ccncc2)o1 | -7 | 19 | 0 | 0 | -7 | -21
